Data reported in ChEMBL document CHEMBL1146906, “Novel potent anticonvulsant agent containing a tetrahydroisoquinoline skeleton” (2006).

Tests used:
Mus musculus [1] = assay: Anticonvulsant activity against tonic phase of audiogenic seizures in ip dosed DBA/2 mouse; assay type: functional; conditions: DBA/2, ip
In short: (§1)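 DBA/2 mice of either sex, groups of 10, given vehicle or each dose intraperitoneally, then exposed to auditory stimulation […]. Incidence of each seizure phase scored. ED50 per phase from dose-response curves fitted by Litchfield and Wilcoxon method. Groups compared by Fisher's exact probability test.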

Mus musculus [2] = assay: Anticonvulsant activity against clonic phase of audiogenic seizures in ip dosed DBA/2 mouse; assay type: functional; conditions: DBA/2, ip; in short: as §1
Rattus norvegicus = organism: Rattus norvegicus; assay: Inhibition of AMPA-induced membrane current in Wistar rat olfactory cortex at 0.5 uM by voltage clamp method; assay type: functional; design: scale not given: the % may be the effect or the level left
In short: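 Transverse olfactory cortex slices from male Wistar rats, kept in oxygenated Krebs solution and superfused with 1 µM TTX. Neurons voltage-clamped at -70 mV. Test agent diluted from DMSO stock into Krebs (0.1-1% v/v DMSO) and pre-incubated 10 min. Peak inward currents evoked by 0.25-5 µM AMPA measured. Pooled means, N = 7.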

[3] = molecular target: Glutamate NMDA receptor (Rattus norvegicus) (UniProt P35439+Q00959+Q00960+Q00961+Q62645+Q8VHN2+Q9R1M7); assay: Displacement of [3H]CGP-39653 from NMDA receptor at 0.5 uM; assay type: protein-complex assay
In short: (§2)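 Radioligand binding assays run at 0.5 µM test compound, using [3H]AMPA, [3H]CGP 39653 or [3H]kainic acid as ligand.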

[4] = molecular target: Glutamate receptor ionotropic, kainate (Rattus norvegicus) (UniProt P22756+Q01812+P42260+P42264+Q63273); assay: Displacement of [3H]kainic acid from kainate receptor at 0.5 uM; assay type: protein-complex assay; in short: as §2
[5] = molecular target: Glutamate receptor ionotropic, AMPA (Rattus norvegicus) (UniProt P19491+P19492+P19493+P19490); assay: Displacement of [3H]AMPA from AMPA receptor at 0.5 uM; assay type: protein-complex assay; in short: as §2

SMILES | ED50 (Mus musculus [1]) [µmol/kg] | ED50 (Mus musculus [2]) [µmol/kg] | further results
COc1cc2c(cc1OC)C(c1ccc(Cl)cc1)N(C(=O)CN1CCOCC1)CC2 (stereo not drawn) | 82.8 | > 100 | –
CCN(CC)CC(=O)N1CCc2cc(OC)c(OC)cc2C1c1ccc(Br)cc1 (stereo not drawn) | 24.7 | 50.5 | –
COc1cc2c(cc1OC)C(c1ccc([N+](=O)[O-])cc1)N(C(=O)CN1CCOCC1)CC2 (stereo not drawn) | 56.5 | > 100 | –
CCN(CC)CC(=O)N1CCc2cc(OC)c(OC)cc2C1c1ccccc1 (stereo not drawn) | 34.8 | 49.1 | –
COc1cc2c(cc1OC)C(c1ccc([N+](=O)[O-])cc1)N(C(=O)CN1CCCCC1)CC2 (stereo not drawn) | > 100 | > 100 | –
COc1cc2c(cc1OC)C(c1cccc(N)c1)N(C(=O)CN1CCOCC1)CC2 (stereo not drawn) | 34.3 | 63.4 | –
CCN(CC)CC(=O)N1CCc2cc(OC)c(OC)cc2C1c1ccc(F)cc1 (stereo not drawn) | 33 | 44.5 | –
CCN(CC)CC(=O)N1CCc2cc(OC)c(OC)cc2C1c1cccc(N)c1 (stereo not drawn) | 50.5 | 111 | –
COc1cc2c(cc1OC)C(c1ccc(N)cc1)N(C(=O)CN1CCOCC1)CC2 (stereo not drawn) | 63.4 | 87.5 | –
COc1cc2c(cc1OC)C(c1ccc(N)cc1)N(C(=O)CN1CCCCC1)CC2 (stereo not drawn) | 45.3 | 84.9 | –
COc1cc2c(cc1OC)C(c1ccccc1)N(C(=O)CN1CCCCC1)CC2 (stereo not drawn) | > 100 | > 100 | –
COc1cc2c(cc1OC)C(c1cccc([N+](=O)[O-])c1)N(C(=O)CN1CCOCC1)CC2 (stereo not drawn) | > 100 | > 100 | –
COc1cc2c(cc1OC)C(c1cccc([N+](=O)[O-])c1)N(C(=O)CN1CCCCC1)CC2 (stereo not drawn) | 82.8 | > 100 | –
COc1cc2c(cc1OC)C(c1ccc(Cl)cc1)N(C(C)=O)CC2 (stereo not drawn) | – | – | Activity (Rattus norvegicus): 7%
COc1cc2c(cc1OC)C(c1cccc(N)c1)N(C(=O)CN1CCCCC1)CC2 (stereo not drawn) | 47.3 | 70.2 | –
CCN(CC)CC(=O)N1CCc2cc(OC)c(OC)cc2C1c1ccc(Cl)cc1 (stereo not drawn) | 11.8 | 24.7 | –
COc1cc2c(cc1OC)C(c1ccc(F)cc1)N(C(=O)CN1CCCCC1)CC2 (stereo not drawn) | 63 | 82.8 | –
CC(=O)N1N=C(c2ccc(N)cc2)c2cc3c(cc2C[C@H]1C)OCO3 [TALAMPANEL] | 9.7 | – | –
COc1cc2c(cc1OC)C(c1ccccc1)N(C(=O)CN1CCOCC1)CC2 (stereo not drawn) | > 100 | > 100 | –
COc1cc2c(cc1OC)C(c1ccc(Br)cc1)N(C(=O)CN1CCOCC1)CC2 (stereo not drawn) | 83.8 | > 100 | –
COc1cc2c(cc1OC)C(c1ccc(F)cc1)N(C(=O)CN1CCOCC1)CC2 (stereo not drawn) | 46.9 | 71.7 | –
CCN(CC)CC(=O)N1CCc2cc(OC)c(OC)cc2C1c1ccc([N+](=O)[O-])cc1 (stereo not drawn) | > 100 | > 100 | –
CCN(CC)CC(=O)N1CCc2cc(OC)c(OC)cc2C1c1ccc(N)cc1 (stereo not drawn) | 49 | 80.2 | –
COc1cc2c(cc1OC)C(c1ccc(Cl)cc1)N(C(=O)CN1CCCCC1)CC2 (stereo not drawn) | 17 | 39.8 | –
COc1cc2c(cc1OC)C(c1ccc(N)cc1)=NNC(=O)C2 | – | 15 | –
CCN(CC)CC(=O)N1CCc2cc(OC)c(OC)cc2C1c1cccc([N+](=O)[O-])c1 (stereo not drawn) | 16.7 | 38.6 | –
COc1cc2c(cc1OC)C(c1ccc(Br)cc1)N(C(=O)CN1CCCCC1)CC2 (stereo not drawn) | – | – | Activity [3]: < 6%; Activity (Rattus norvegicus): 6%; Activity [4]: < 6%; Activity [5]: < 6%
